Measurements: ChEMBL document CHEMBL3861992 (Bioorg Med Chem Lett, 2016)
The source made the active and inactive calls. The calls are words filed in the database; no cut-off is given here.

Columns and labels:
[1] = molecular target: Microtubule-associated protein tau (Homo sapiens, UniProt P10636); test: Inhibition of recombinant human TAU three-repeat microtubule-binding domain aggregation expressed in Escherichia coli after 16 hrs by thioflavin T fluorescence assay
[2] = molecular target: Amyloid-beta precursor protein (Homo sapiens, UniProt P05067); test: Inhibition of amyloid beta (1 to 42 residues) (unknown origin) aggregation after 24 hrs by thioflavin T fluorescence assay
Sequence of Amyloid-beta precursor protein (P05067 whole entry, the tested form may be a part): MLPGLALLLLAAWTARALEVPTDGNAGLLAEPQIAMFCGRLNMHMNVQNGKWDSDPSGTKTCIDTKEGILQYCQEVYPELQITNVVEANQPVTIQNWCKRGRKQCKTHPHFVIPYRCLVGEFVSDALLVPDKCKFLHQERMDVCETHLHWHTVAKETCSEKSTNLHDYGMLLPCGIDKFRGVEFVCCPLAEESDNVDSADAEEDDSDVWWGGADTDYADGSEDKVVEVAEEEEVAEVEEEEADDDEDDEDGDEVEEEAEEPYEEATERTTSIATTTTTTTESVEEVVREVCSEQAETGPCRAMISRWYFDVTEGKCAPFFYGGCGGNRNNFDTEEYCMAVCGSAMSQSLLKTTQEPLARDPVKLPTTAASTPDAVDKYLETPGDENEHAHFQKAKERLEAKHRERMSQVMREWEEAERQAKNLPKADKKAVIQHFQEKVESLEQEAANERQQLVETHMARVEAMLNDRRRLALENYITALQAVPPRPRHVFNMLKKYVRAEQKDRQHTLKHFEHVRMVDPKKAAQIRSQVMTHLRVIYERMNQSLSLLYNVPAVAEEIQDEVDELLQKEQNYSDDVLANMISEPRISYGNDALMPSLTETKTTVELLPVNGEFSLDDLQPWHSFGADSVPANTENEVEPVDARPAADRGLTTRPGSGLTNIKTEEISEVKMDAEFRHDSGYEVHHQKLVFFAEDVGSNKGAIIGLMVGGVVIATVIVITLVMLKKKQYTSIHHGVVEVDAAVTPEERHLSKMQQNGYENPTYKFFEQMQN

[3] = Drug uptake in Sprague-Dawley rat brain at 50 mg/kg, po after 3 hrs by LC-MS/MS analysis; format: ADME, organism-based; settings: read-out: Drug uptake
Method in brief: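 Brains collected from SD rats 3 h after a 50 mg/kg oral dose; tissue drug concentration measured per g tissue. Mean ± SD, n = 3.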

[4] = tested on: Mus musculus; test: In vivo inhibition of human tau aggregation in JNPL3 human tau P301L transgenic mouse model assessed as reduction in amount of sarkosyl-insoluble tau in brain at 20 to 40 mg/kg/day, po for 4 weeks by ELISA; format: functional, organism-based
[5] = Drug uptake in Sprague-Dawley rat plasma at 5 mg/kg, iv up to 3 hrs by LC-MS/MS analysis; format: ADME, organism-based; settings: in vivo
Method in brief: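 SD rats given 5 mg/kg intravenously; plasma concentrations sampled up to 3 h post-dose. Mean ± SD, n = 3.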

[6] = Plasma concentration in Sprague-Dawley rat at 50 mg/kg, po after 3 hrs by LC-MS/MS analysis; format: ADME, organism-based
Method in brief: (§1)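 SD rats dosed orally at 50 mg/kg; plasma drug levels followed up to 3 h. Mean ± SD, n = 3.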

[7] = Tmax in mouse; format: ADME, organism-based; settings: in vivo
[8] = Cmax in Sprague-Dawley rat at 50 mg/kg, po after 30 mins by LC-MS/MS analysis; format: ADME, organism-based; design: dose 50 mg/kg, route oral; settings: in vivo; method in brief: as §1

Sequence of Microtubule-associated protein tau (P10636 whole entry, the tested form may be a part): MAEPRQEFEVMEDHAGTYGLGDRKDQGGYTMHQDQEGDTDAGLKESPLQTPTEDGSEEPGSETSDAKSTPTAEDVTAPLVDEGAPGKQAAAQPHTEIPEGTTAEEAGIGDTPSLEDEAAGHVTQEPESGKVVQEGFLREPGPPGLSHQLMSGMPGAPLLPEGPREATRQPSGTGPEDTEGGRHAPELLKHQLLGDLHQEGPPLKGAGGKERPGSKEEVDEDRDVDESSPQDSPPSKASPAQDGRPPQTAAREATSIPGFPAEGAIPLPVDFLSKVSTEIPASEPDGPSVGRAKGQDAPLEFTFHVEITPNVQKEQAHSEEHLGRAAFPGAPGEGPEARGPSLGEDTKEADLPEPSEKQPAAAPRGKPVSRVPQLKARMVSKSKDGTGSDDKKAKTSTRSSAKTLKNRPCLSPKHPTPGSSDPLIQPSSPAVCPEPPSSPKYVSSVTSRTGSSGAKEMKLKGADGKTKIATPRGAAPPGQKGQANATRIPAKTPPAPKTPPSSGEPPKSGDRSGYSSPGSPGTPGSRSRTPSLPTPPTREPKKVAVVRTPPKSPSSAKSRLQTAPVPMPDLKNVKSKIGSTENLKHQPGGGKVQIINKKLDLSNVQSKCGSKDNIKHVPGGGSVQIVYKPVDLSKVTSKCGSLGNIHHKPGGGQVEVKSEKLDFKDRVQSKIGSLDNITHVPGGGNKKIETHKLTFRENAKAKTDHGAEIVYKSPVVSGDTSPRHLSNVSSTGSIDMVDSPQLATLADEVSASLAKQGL

SMILES	IC50 [1] [nM]	IC50 [2] [nM]	further results
COc1cc(/C=C/C(=O)CC(=O)/C=C/c2ccco2)ccc1O	2000	760	–
COc1cc(O)ccc1/C=C/C(=O)CC(=O)/C=C/c1ccc2cc[nH]c2c1	230	520	–
COc1ccc(/C=C/C(=O)CC(=O)/C=C/c2ccc3cc[nH]c3c2)c(OC)c1	700	610	–
COc1cc(/C=C/C(=O)CC(=O)/C=C/c2ccc(O)c(OC)c2)ccc1O [CURCUMIN]	–	–	concentration at 3 h [3]: 13 ng/g
COc1cc(/C=C/C(=O)CC(=O)/C=C/c2ccc3ccccc3c2)ccc1O	420	590	–
COc1ccc(O)c(/C=C/C(=O)CC(=O)/C=C/c2ccc(O)c(OC)c2)c1	920	1800	–
CN(C)c1ccc2nc3ccc(=[N+](C)C)cc-3sc2c1 [METHYLENE BLUE ANHYDROUS]	–	500	–
COc1cc(/C=C/C(=O)CC(=O)/C=C/c2c(O)cccc2OC)ccc1O	910	1600	–
COc1cc(/C=C/C(=O)CC(=O)/C=C/c2cccc(O)c2OC)ccc1O	710	1900	–
COc1cc(/C=C/C(=O)CC(=O)/C=C/c2cc(O)ccc2OC)ccc1O	600	1300	–
COc1ccc(/C=C/C(=O)CC(=O)/C=C/c2ccc(O)c(OC)c2)c(O)c1	1400	930	–
COc1ccc(/C=C/C(=O)CC(=O)/C=C/c2ccc(O)c(OC)c2)cc1O	520	2100	–
COc1cc(/C=C/C(=O)CC(=O)/C=C/c2ccccc2)ccc1O	1400	2200	–
COc1cc(/C=C/C(=O)CC(=O)/C=C/c2ccc3cc[nH]c3c2)ccc1O	440	420	–
COc1cc(OCC2CCCO2)ccc1/C=C/C(=O)CC(=O)/C=C/c1ccc2cc[nH]c2c1 (stereo not drawn)	420	2500	–
COc1cc(O)ccc1/C=C/C(=O)CC(=O)/C=C/c1ccc(O)cc1OC	> 10000	4600	–
COc1cc(OCc2ccccn2)ccc1/C=C/c1cc(/C=C/c2ccc3cc[nH]c3c2)[nH]n1	660	1200	inhibition [4]: Active; Drug uptake [5]: Active; concentration at 3 h [6]: 466 ng/mL; Tmax [7]: 6 h; concentration at 3 h [3]: 276 ng/g
COc1cc(/C=C/C(=O)CC(=O)/C=C/c2ccc3c(c2)OCO3)ccc1O	1200	3700	–
COc1cc(/C=C/C(=O)CC(=O)/C=C/c2ccc(O)cc2OC)ccc1O	580	920	–
COc1cc(O)cc(/C=C/C(=O)CC(=O)/C=C/c2ccc(O)c(OC)c2)c1	320	1100	–
COc1cc(OCc2ccccc2)ccc1/C=C/C(=O)CC(=O)/C=C/c1ccc2cc[nH]c2c1	610	5400	–
COc1cc(/C=C/C(=O)CC(=O)/C=C/c2cccnc2)ccc1O	> 10000	> 10000	–
COc1cc(OCc2ccccn2)ccc1/C=C/C(=O)CC(=O)/C=C/c1ccc2cc[nH]c2c1	330	470	Cmax [8]: 5.7 ng/mL; concentration at 3 h [3]: 1 ng/g
COc1cc(/C=C/C(=O)CC(=O)/C=C/c2cccc(OC)c2O)ccc1O	690	5400	–
